Results reported in ChEMBL document CHEMBL3792386, “Design, Synthesis, and Biological Evaluation of Novel Selenium (Se-NSAID) Molecules as Anticancer Agents” (J Med Chem, 2016).
Active and inactive are the calls of the source. No cut-off for these calls is given here.

Assays:
HCT-116 [1] = experiment: Induction of ROS generation in human HCT116 cells at 5 uM after 6 hrs by flow cytometry (reference value: 6%); type: functional
[2] = Antiproliferative activity against human PANC1 cells assessed as reduction in cell viability after 72 hrs by MTT assay; type: functional, cell-based; conditions: PANC-1, 72 h
How it was run: (§1)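 3000 cells/well incubated in triplicate with serial concentrations of compound for 24, 48 or 72 h at 37 °C. MTT (5.0 mg/mL solution) added 3 h before the end. Formazan dissolved in DMSO, absorbance read at 570 and 630 nm. Viability normalised to vehicle control. IC50 from non-linear regression (variable slope), mean ± SD of triplicates.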

HepG2 = experiment: Antiproliferative activity against human HepG2 cells assessed as reduction in cell viability after 72 hrs by MTT assay; type: functional, cell-based; conditions: HepG2, 72 h; how it was run: as §1
[3] = Induction of cell death in human HCT116 cells at 15 uM after 24 hrs by ethidium bromide staining-based fluorescence microscopy; type: functional, HCT-116
How it was run: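 HCT116 cells treated 24 h with DMSO, 1 mM aspirin or 15 μM compound, then trypsinised. Cells were stained with calcein-AM (live, esterase activity) and ethidium homodimer-1 (dead, membrane loss). Cells were imaged by fluorescence microscopy with a 20X objective, and percent dead cells was counted. Values are mean ±SD.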

HCT-116 [4] = experiment: Induction of apoptosis in human HCT116 cells assessed as early apoptotic cells at 5 uM after 24 hrs by 7-ADD and caspase 3/7 activity-based flow cytometry (reference value: 2.45%); type: functional
NHDF = experiment: Cytotoxicity against human NHDF at 1 to 10 uM after 48 hrs by MTT assay; type: cell-based
How it was run: (§2)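 Cells (HCT116, nHDF in serum-free fibroblast medium with growth kit, or MEFs) exposed to increasing compound concentrations for 48 h at 37 °C. Viability read by MTT: 3000 cells/well, triplicate, MTT 3 h before end, formazan in DMSO, absorbance 570/630 nm. Mean ± SD.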

[5] = Antiproliferative activity against human HCT116 cells assessed as reduction in cell viability after 72 hrs by MTT assay; type: functional, cell-based; conditions: HCT-116, 72 h; how it was run: as §1
HCT-116 [6] = experiment: Induction of cell cycle arrest in human HCT116 cells assessed as reduction of G2/M phase at 5 uM after 24 hrs by propidium iodide staining-based flow cytometry (reference value: 24%); type: functional; parameters: scale not given: the % may be the effect or the level left
[7] = Antiproliferative activity against human PANC1 cells assessed as reduction in cell viability after 48 hrs by MTT assay; type: functional, cell-based; conditions: PANC-1, 48 h; how it was run: as §1
RKO [8] = experiment: Antiproliferative activity against human RKO cells assessed as reduction in cell viability after 24 hrs by MTT assay; type: functional, cell-based; how it was run: as §1
HCT-116 [9] = experiment: Induction of cell cycle arrest in human HCT116 cells assessed as accumulation at S phase at 5 uM after 24 hrs by propidium iodide staining-based flow cytometry (reference value: 48%); type: functional
HCT-116 [10] = experiment: Induction of apoptosis in human HCT116 cells assessed as late apoptotic cells at 10 uM after 24 hrs by 7-ADD and caspase 3/7 activity-based flow cytometry (reference value: 1.70%); type: functional
RKO [11] = experiment: Antiproliferative activity against human RKO cells assessed as reduction in cell viability after 48 hrs by MTT assay; type: functional, cell-based; how it was run: as §1
HCT-116 [12] = experiment: Induction of cell cycle arrest in human HCT116 cells assessed as accumulation at G1 phase at 5 uM after 24 hrs by propidium iodide staining-based flow cytometry (reference value: 28%); type: functional
HCT-116 [13] = experiment: Induction of ROS generation in human HCT116 cells at 10 uM after 24 hrs by flow cytometry (reference value: 12.42%); type: functional
HCT-116 [14] = experiment: Induction of apoptosis in human HCT116 cells assessed as early apoptotic cells at 10 uM after 24 hrs by annexin V/7-ADD staining-based flow cytometry (reference value: 5.20%); type: functional
HCT-116 [15] = experiment: Cytotoxicity against human HCT116 cells assessed as reduction in cell viability after 48 hrs MTT assay; type: functional, cell-based; how it was run: as §2
HCT-116 [16] = experiment: Induction of apoptosis in human HCT116 cells assessed as late apoptotic cells at 5 uM after 24 hrs by annexin V/7-ADD staining-based flow cytometry (reference value: 1.65%); type: functional
HT-29 = experiment: Antiproliferative activity against human HT-29 cells assessed as reduction in cell viability after 24 hrs by MTT assay; type: functional, cell-based; conditions: HT-29, 24 h; how it was run: as §1
HCT-116 [17] = experiment: Effect on cell cycle in human HCT116 cells assessed as inhibition of cyclin E1 expression at 1 to 10 uM after 24 hrs by Western blot method; type: functional, cell-based
How it was run: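 CRC cells treated at indicated doses for 24 h. Whole-cell lysates made in RIPA buffer with protease and phosphatase inhibitors and cleared at 15,000 rpm for 10 min. Resolved on 4-12% gels, transferred to PVDF, probed for cell-cycle proteins, detected by ECL. Membranes stripped for sequential probing.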

HCT-116 [18] = experiment: Induction of apoptosis in human HCT116 cells assessed as early apoptotic cells at 10 uM after 24 hrs by 7-ADD and caspase 3/7 activity-based flow cytometry (reference value: 2.45%); type: functional
HCT-116 [19] = experiment: Induction of apoptosis in human HCT116 cells assessed as dead cells at 2.5 uM after 24 hrs by 7-ADD and caspase 3/7 activity-based flow cytometry (reference value: 3.25%); type: functional
HCT-116 [20] = experiment: Induction of ROS generation in human HCT116 cells at 5 uM after 3 hrs by flow cytometry (reference value: 8.06%); type: functional
NCI-H460 [21] = experiment: Antiproliferative activity against human NCI-H460 cells assessed as reduction in cell viability after 72 hrs by MTT assay; type: functional, cell-based; conditions: NCI-H460, 72 h; how it was run: as §1
NCI-H460 [22] = experiment: Antiproliferative activity against human NCI-H460 cells assessed as reduction in cell viability after 24 hrs by MTT assay; type: functional, cell-based; conditions: NCI-H460, 24 h; how it was run: as §1
HCT-116 [23] = experiment: Induction of apoptosis in human HCT116 cells assessed as live cells at 2.5 uM after 24 hrs by annexin V/7-ADD staining-based flow cytometry (reference value: 90.05%); type: functional
HCT-116 [24] = experiment: Induction of apoptosis in human HCT116 cells assessed as dead cells at 5 uM after 24 hrs by 7-ADD and caspase 3/7 activity-based flow cytometry (reference value: 3.25%); type: functional
HCT-116 [25] = experiment: Induction of apoptosis in human HCT116 cells assessed as live cells at 2.5 uM after 24 hrs by 7-ADD and caspase 3/7 activity-based flow cytometry (reference value: 92.60%); type: functional
HCT-116 [26] = experiment: Induction of apoptosis in human HCT116 cells assessed as late apoptotic cells at 10 uM after 24 hrs by annexin V/7-ADD staining-based flow cytometry (reference value: 1.65%); type: functional
[27] = Antiproliferative activity against human SKOV3 cells assessed as reduction in cell viability after 48 hrs by MTT assay; type: functional, cell-based; conditions: SK-OV-3, 48 h; how it was run: as §1
MDA-MB-231 = experiment: Antiproliferative activity against human MDA-MB-231 cells assessed as reduction in cell viability after 72 hrs by MTT assay; type: functional, cell-based; conditions: MDA-MB-231, 72 h; how it was run: as §1
HCT-116 [28] = experiment: Induction of apoptosis in human HCT116 cells assessed as live cells at 10 uM after 24 hrs by 7-ADD and caspase 3/7 activity-based flow cytometry (reference value: 92.60%); type: functional
HCT-116 [29] = experiment: Induction of cell cycle arrest in human HCT116 cells assessed as accumulation at S phase at 5 uM after 12 hrs by propidium iodide staining-based flow cytometry (reference value: 55%); type: functional

`CC(=O)Oc1ccccc1C(=O)NCC[Se]C#N` showed an Activity (HCT-116 [1]) of 13.12%, an IC50 [2] of 2.6 µM and an IC50 (HepG2) of 4.3 µM. For the same molecule, the Activity [3] was 51%, the Activity (HCT-116 [4]) was 44% and the Activity (NHDF) was “Non-toxic”. The IC50 [5] was 2.1 µM, the Activity (HCT-116 [6]) was 19% and the IC50 [7] was 2.1 µM. The IC50 (RKO [8]) was 13.3 µM, the Activity (HCT-116 [9]) was 13% and the Activity (HCT-116 [10]) was 46.85%. For the same molecule, the IC50 (RKO [11]) was 2.2 µM, the Activity (HCT-116 [12]) was 68% and the Activity (HCT-116 [13]) was 80.54%. The Activity (HCT-116 [14]) was 32.4%, the Activity (HCT-116 [15]) was “Active” and the Activity (HCT-116 [16]) was 31.35%. The IC50 (HT-29) was 3.4 µM, the inhibition (HCT-116 [17]) was “Active” and the Activity (HCT-116 [18]) was 37.65%. For the same molecule, the Activity (HCT-116 [19]) was 2.1%, the Activity (HCT-116 [20]) was 9.16% and the IC50 (NCI-H460 [21]) was 1.3 µM. The IC50 (NCI-H460 [22]) was over 50 µM, the Activity (HCT-116 [23]) was 76.8% and the Activity (HCT-116 [24]) was 2.65%. It also gave an Activity (HCT-116 [25]) of 60.4%, an Activity (HCT-116 [26]) of 51.55% and an IC50 [27] of 5.3 µM. The IC50 (MDA-MB-231) was 6 µM, the Activity (HCT-116 [28]) was 13.25% and the Activity (HCT-116 [29]) was 14%.
